Our source for the IC50 and inhibition values is ChEMBL document CHEMBL2086320, “New synthetic inhibitors of fatty acid synthase with anticancer activity” (J Med Chem, 2012).

One test has as its system SK-BR-3. Put plainly: Cytotoxicity against human SKBR3 cells after 48 hrs by MTT assay. Format: functional, cell-based. Conditions: SK-BR-3, 48 h. In short, it runs like this: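 MTT colorimetric assay: cells seeded at 5 or 7 x 10³ cells/well, attached overnight, then given fresh medium with a range of compound concentrations for 48 h at 37 °C, 5% CO2. MTT added for 3 h, formazan dissolved in DMSO, absorbance read at 570 or 540 nm. IC50 as mean±SEM from at least two independent experiments in duplicate or triplicate.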
A general note: Formazan colour is commonly taken as a measure of viable cells.

In test [1] the target is Fatty acid synthase (Homo sapiens) (UniProt P49327). The test can be described thus: Inhibition of FASN in human SK-BR-3 cells assessed as oxidation of NADPH at 36 uM after 24 hrs by Spectrophotometric analysis relative to control. Format: cell-based.
For test [2] the target is unchanged. The test can be described thus: Inhibition of FASN in human SK-BR-3 cells assessed as oxidation of NADPH at 39 uM after 24 hrs by Spectrophotometric analysis relative to control. Format: cell-based.
The target is the same in test [3]. Put plainly: Inhibition of FASN in human SK-BR-3 cells assessed as oxidation of NADPH at 8 uM after 24 hrs by Spectrophotometric analysis relative to control. Format: cell-based.
The target is the same in test [4]. The test can be described thus: Inhibition of FASN in human SK-BR-3 cells assessed as oxidation of NADPH at 28 uM after 24 hrs by Spectrophotometric analysis relative to control. Format: cell-based.
Test [5] shares this target. Put plainly: Inhibition of FASN in human SK-BR-3 cells assessed as oxidation of NADPH at 78 uM after 24 hrs by Spectrophotometric analysis relative to control. Format: cell-based.
The target is the same in test [6]. Put plainly: Inhibition of FASN in human SK-BR-3 cells assessed as oxidation of NADPH at 42 uM after 24 hrs by Spectrophotometric analysis relative to control. Format: cell-based.
Test [7] has the same target. The test can be described thus: Inhibition of FASN in human SK-BR-3 cells assessed as oxidation of NADPH at 47 uM after 24 hrs by Spectrophotometric analysis relative to control. The test is classed as cell-based.
The target is the same in test [8]. Put plainly: Inhibition of FASN in human SK-BR-3 cells assessed as oxidation of NADPH at 31 uM after 24 hrs by Spectrophotometric analysis relative to control. The test is classed as cell-based.
For test [9] the target is unchanged. Put plainly: Inhibition of FASN in human SK-BR-3 cells assessed as oxidation of NADPH at 26 uM after 24 hrs by Spectrophotometric analysis relative to control. Format: cell-based.
Test [10] shares this target. The test can be described thus: Inhibition of FASN in human SK-BR-3 cells assessed as oxidation of NADPH at 22 uM after 24 hrs by Spectrophotometric analysis relative to control. The test is classed as cell-based.
For test [11] the target is unchanged. The test can be described thus: Inhibition of FASN in human SK-BR-3 cells assessed as oxidation of NADPH at 76 uM after 24 hrs by Spectrophotometric analysis relative to control. The test is classed as cell-based.
For test [12] the target is unchanged. Put plainly: Inhibition of FASN in human SK-BR-3 cells assessed as oxidation of NADPH at 23 uM after 24 hrs by Spectrophotometric analysis relative to control. Format: cell-based.
In test [13] the target is Receptor tyrosine-protein kinase erbB-2 (Homo sapiens) (UniProt P04626). Put plainly: Inhibition of HER2 phosphorylation in human SK-BR-3 cells after 6 hrs by Western blot analysis. Format: cell-based. Conditions: concentration not given here. In short, it runs like this:
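SK-Br3 cells treated for 6, 12 or 24 h, harvested with trypsin-EDTA, lysed in Tris-HCl pH 7.5/EDTA/NaCl/PMSF buffer at 4 °C. Equal protein run on 3-8% SDS-PAGE and transferred to nitrocellulose. Membranes probed overnight at 4 °C with anti-phospho-HER2 mouse monoclonal, then peroxidase secondary and chemiluminescence. Re-probed for β-actin as loading control. Gels are representative of at least two independent experiments.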
In general terms: In western blotting, separated proteins are transferred to a membrane and probed.

In test [14] the target is Fatty acid synthase (Homo sapiens) (UniProt P49327). Put plainly: Inhibition of FASN in human SK-BR-3 cells assessed as oxidation of NADPH at 25 uM after 24 hrs by Spectrophotometric analysis relative to control. The test is classed as cell-based.
The target is the same in test [15]. Put plainly: Inhibition of FASN in human SK-BR-3 cells assessed as oxidation of NADPH at 41 uM after 24 hrs by Spectrophotometric analysis relative to control. The test is classed as cell-based.
For test [16] the target is unchanged. Put plainly: Inhibition of FASN in human SK-BR-3 cells assessed as oxidation of NADPH at 5 uM after 24 hrs by Spectrophotometric analysis relative to control. Format: cell-based.
Test [17] shares this target. The test can be described thus: Inhibition of FASN in human SK-BR-3 cells assessed as oxidation of NADPH at 17 uM after 24 hrs by Spectrophotometric analysis relative to control. Format: cell-based.

Active and inactive are the calls of the source. The calls are words filed in the database; no cut-off is given here.

What is called IC50 is the point on the concentration scale where inhibition reaches its midpoint. Broadly, the inhibition is the change of the read-out against control, counted positive when it falls.

Chain of Fatty acid synthase (Homo sapiens) (P49327 whole entry, looked up): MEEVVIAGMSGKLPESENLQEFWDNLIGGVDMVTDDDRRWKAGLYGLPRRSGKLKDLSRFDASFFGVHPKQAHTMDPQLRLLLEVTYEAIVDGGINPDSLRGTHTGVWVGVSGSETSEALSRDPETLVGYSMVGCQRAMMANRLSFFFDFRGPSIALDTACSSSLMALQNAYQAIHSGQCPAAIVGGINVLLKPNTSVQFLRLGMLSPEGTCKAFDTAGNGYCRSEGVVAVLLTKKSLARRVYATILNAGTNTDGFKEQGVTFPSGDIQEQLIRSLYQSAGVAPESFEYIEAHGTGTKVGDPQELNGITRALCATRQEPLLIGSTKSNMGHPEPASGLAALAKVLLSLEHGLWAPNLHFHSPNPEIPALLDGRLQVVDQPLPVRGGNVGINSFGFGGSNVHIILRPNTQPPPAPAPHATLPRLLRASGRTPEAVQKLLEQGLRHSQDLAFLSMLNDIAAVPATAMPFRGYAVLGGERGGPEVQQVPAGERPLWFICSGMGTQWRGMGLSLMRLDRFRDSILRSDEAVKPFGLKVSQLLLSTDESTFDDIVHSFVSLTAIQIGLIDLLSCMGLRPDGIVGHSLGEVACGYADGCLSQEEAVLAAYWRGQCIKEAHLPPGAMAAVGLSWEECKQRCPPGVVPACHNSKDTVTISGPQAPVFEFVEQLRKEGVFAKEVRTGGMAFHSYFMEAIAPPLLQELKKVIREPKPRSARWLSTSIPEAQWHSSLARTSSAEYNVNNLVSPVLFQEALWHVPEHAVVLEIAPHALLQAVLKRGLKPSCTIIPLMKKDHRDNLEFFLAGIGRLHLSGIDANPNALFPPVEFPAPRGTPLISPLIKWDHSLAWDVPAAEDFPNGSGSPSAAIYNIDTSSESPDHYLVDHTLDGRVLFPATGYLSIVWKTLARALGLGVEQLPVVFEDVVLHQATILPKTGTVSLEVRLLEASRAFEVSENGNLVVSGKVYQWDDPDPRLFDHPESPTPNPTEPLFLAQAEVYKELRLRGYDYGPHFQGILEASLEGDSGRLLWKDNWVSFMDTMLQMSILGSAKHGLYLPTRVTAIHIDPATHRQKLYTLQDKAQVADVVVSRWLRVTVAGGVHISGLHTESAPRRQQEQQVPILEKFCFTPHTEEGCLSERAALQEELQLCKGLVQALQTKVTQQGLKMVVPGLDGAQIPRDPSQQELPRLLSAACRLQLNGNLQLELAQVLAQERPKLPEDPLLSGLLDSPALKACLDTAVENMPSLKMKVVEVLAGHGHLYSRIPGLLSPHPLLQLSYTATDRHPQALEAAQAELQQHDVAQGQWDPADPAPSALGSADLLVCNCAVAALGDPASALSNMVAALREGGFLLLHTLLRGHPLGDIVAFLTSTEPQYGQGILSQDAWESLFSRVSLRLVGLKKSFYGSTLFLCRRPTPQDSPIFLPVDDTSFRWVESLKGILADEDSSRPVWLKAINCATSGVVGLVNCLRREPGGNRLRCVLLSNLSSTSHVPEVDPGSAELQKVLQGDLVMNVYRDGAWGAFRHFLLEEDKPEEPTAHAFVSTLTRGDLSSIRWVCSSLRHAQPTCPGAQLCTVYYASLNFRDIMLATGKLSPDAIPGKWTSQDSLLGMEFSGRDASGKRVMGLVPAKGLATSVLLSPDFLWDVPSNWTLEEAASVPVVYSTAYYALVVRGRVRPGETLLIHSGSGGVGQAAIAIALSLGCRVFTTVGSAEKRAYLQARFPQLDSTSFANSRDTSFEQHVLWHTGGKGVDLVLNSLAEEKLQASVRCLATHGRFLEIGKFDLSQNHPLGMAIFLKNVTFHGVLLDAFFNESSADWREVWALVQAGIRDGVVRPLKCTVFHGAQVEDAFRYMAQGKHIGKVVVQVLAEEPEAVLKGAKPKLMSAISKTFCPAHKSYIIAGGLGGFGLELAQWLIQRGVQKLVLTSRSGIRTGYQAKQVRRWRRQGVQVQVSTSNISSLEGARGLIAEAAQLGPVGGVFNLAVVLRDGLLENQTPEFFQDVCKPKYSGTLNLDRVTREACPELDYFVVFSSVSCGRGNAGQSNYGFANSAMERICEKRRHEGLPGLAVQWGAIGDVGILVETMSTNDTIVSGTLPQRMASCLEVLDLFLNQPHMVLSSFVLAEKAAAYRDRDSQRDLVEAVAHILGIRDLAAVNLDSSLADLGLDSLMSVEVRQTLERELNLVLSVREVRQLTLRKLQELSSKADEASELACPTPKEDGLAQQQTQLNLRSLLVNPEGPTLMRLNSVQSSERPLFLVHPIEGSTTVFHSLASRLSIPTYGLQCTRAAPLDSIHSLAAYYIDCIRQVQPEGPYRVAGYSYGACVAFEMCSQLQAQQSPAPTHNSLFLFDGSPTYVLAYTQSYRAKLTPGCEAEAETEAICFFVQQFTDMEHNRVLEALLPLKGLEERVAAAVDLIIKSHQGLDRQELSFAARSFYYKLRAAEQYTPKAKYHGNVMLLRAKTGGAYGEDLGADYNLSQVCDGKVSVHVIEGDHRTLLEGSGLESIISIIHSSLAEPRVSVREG
Chain of Receptor tyrosine-protein kinase erbB-2 (Homo sapiens) (P04626 whole entry): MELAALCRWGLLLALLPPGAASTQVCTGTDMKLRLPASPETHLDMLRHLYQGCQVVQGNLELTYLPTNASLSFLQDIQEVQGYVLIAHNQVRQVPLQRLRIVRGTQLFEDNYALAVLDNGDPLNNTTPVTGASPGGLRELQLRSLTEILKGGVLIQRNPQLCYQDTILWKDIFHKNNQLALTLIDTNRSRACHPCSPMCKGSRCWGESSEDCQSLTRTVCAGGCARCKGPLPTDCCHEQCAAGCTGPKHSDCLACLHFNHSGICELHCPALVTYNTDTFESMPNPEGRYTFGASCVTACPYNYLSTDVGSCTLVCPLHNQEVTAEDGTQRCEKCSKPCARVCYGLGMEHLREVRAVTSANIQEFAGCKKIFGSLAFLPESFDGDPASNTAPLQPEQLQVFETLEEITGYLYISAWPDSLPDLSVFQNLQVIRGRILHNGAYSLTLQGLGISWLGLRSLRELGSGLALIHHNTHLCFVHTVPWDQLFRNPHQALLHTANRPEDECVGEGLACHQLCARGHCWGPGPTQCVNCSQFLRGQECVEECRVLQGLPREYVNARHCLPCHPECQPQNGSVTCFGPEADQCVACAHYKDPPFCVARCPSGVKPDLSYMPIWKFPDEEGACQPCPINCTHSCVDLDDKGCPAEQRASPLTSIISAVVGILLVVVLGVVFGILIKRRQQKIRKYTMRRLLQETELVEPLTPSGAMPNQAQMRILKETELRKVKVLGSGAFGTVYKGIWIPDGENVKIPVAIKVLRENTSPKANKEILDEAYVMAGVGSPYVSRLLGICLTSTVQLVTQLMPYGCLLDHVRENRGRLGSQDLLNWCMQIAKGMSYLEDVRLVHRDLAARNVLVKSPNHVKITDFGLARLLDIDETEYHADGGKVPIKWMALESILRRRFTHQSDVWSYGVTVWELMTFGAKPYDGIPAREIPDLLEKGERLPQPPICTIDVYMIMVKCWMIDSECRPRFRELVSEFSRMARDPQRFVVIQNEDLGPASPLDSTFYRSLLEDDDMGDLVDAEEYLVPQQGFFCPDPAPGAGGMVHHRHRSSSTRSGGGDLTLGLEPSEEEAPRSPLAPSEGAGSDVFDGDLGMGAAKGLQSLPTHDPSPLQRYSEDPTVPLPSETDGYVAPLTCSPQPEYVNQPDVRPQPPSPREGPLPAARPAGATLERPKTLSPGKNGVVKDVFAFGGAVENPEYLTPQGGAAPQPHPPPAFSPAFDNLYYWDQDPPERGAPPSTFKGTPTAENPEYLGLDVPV

As for `COC(=O)c1cc(OC(=O)c2cc(O)c(O)c(O)c2)ccc1OC(=O)c1cc(O)c(O)c(O)c1`, in the test on SK-BR-3, half-maximal inhibition (IC50) required 36 µM. Besides, in [1], the inhibition turned out to be 43%. Take `O=C(Oc1ccc2c(OC(=O)c3cc(O)c(O)c(O)c3)cccc2c1)c1cc(O)c(O)c(O)c1`: the IC50 with SK-BR-3 stood at 39 µM. Besides, in test [2], the inhibition result is “inactive”. `COc1cc(OC(=O)c2cc(O)c(O)c(O)c2)ccc1OC(=O)c1cc(O)c(O)c(O)c1` yielded a half-maximal inhibitory concentration (IC50) with SK-BR-3 of 8 µM. Also, the inhibition result in [3] is “inactive”. Compound `COC(=O)c1cc(OC(=O)c2cc(O)c(O)c(O)c2)c2ccccc2c1OC(=O)c1cc(O)c(O)c(O)c1` showed an IC50 in the test on SK-BR-3 of 28 µM. In test [4], the inhibition result was “inactive”. The compound `O=C(Oc1cccc2cccc(OC(=O)c3cc(O)c(O)c(O)c3)c12)c1cc(O)c(O)c(O)c1` returned an IC50 with SK-BR-3 of 78 µM. In addition, the inhibition entry in test [5] was “inactive”. For the compound `O=C(Oc1cccc(OC(=O)c2cc(O)c(O)c(O)c2)c1)c1cc(O)c(O)c(O)c1`, the 50% inhibitory concentration (IC50) with SK-BR-3 turned out to be 42 µM. Moreover, the inhibition entry in [6] is “inactive”. For the compound `O=C(Oc1ccc2cccc(OC(=O)c3cc(O)c(O)c(O)c3)c2c1)c1cc(O)c(O)c(O)c1`, it took 47 µM to reach half-maximal inhibition with SK-BR-3 (IC50). Besides, in test [7], the inhibition result was “inactive”. `O=C(O[C@@H]1CCCC[C@H]1OC(=O)c1cc(O)c(O)c(O)c1)c1cc(O)c(O)c(O)c1` (relative stereo) registered an IC50 in the test on SK-BR-3 above 150 µM. Regarding `O=C(Oc1cc2c(c(OC(=O)c3cc(O)c(O)c(O)c3)c1)CCCC2)c1cc(O)c(O)c(O)c1`, the midpoint of inhibition in the test on SK-BR-3, the IC50, lay at 31 µM. Besides, the inhibition entry in test [8] was “inactive”.

Regarding `O=C(Oc1ccc2ccccc2c1OC(=O)c1cc(O)c(O)c(O)c1)c1cc(O)c(O)c(O)c1`, the IC50 in the test on SK-BR-3 worked out at 74 µM.

In the case of `O=C(Oc1ccc2ccc(OC(=O)c3cc(O)c(O)c(O)c3)cc2c1)c1cc(O)c(O)c(O)c1`, in the test on SK-BR-3, the IC50 was 26 µM. Moreover, the inhibition entry in test [9] was “inactive”. `O=C(O[C@H]1CC[C@@H](OC(=O)c2cc(O)c(O)c(O)c2)c2ccccc21)c1cc(O)c(O)c(O)c1` displayed a concentration for half-maximal inhibition (IC50) in the test on SK-BR-3 of 22 µM. Besides, in [10], the inhibition result was “inactive”. As to `O=C(Oc1cc2ccccc2cc1OC(=O)c1cc(O)c(O)c(O)c1)c1cc(O)c(O)c(O)c1`, half-maximal inhibition with SK-BR-3 (IC50) was put at 76 µM. Also, the inhibition in test [11] is 31%. `O=C(O[C@H]1CC[C@H](OC(=O)c2cc(O)c(O)c(O)c2)c2ccccc21)c1cc(O)c(O)c(O)c1` showed an IC50 in the test with SK-BR-3 of 42 µM. Besides, the inhibition in [6] was 41%. Regarding `Cc1cc(OC(=O)c2cc(O)c(O)c(O)c2)ccc1OC(=O)c1cc(O)c(O)c(O)c1`, the 50% inhibitory concentration (IC50) in the test on SK-BR-3 is 23 µM. In [12], the inhibition entry is “inactive”. In [13], `O=C(O[C@@H]1Cc2c(O)cc(O)cc2O[C@@H]1c1cc(O)c(O)c(O)c1)c1cc(O)c(O)c(O)c1` [EPIGALOCATECHIN GALLATE] came in with an inhibition of 18%. In the test on SK-BR-3, this compound displayed an IC50 of 149 µM. In turn, `O=C(Oc1ccc(OC(=O)c2cc(O)c(O)c(O)c2)cc1)c1cc(O)c(O)c(O)c1` came in with an IC50 in the test on SK-BR-3 of 25 µM. Besides, in test [14], the inhibition result was “inactive”. As to `O=C(Oc1ccc(OC(=O)c2cc(O)c(O)c(O)c2)c2c1CCCC2)c1cc(O)c(O)c(O)c1`, in test [15], the inhibition result is “inactive”. In the test on SK-BR-3, this compound showed an IC50 of 41 µM. On to `O=C(Oc1cccc2c(OC(=O)c3cc(O)c(O)c(O)c3)cccc12)c1cc(O)c(O)c(O)c1`, for which the IC50 in the test with SK-BR-3 is 26 µM. In addition, in test [9], the inhibition was determined as 30%. With `O=C(Oc1ccc(OC(=O)c2cc(O)c(O)c(O)c2)c2ccccc12)c1cc(O)c(O)c(O)c1`, the IC50 in the test with SK-BR-3 turned out to be 29 µM. The compound `O=C(Oc1ccc2cc(OC(=O)c3cc(O)c(O)c(O)c3)ccc2c1)c1cc(O)c(O)c(O)c1` yielded an IC50 with SK-BR-3 of 5 µM. In test [16], the inhibition entry is “inactive”.

For `O=C(OCCOC(=O)c1cc(O)c(O)c(O)c1)c1cc(O)c(O)c(O)c1`, the concentration for half-maximal inhibition (IC50) with SK-BR-3 was above 150 µM. The compound `O=C(Oc1ccc(OC(=O)c2cc(O)c(O)c(O)c2)c(-c2ccccc2)c1)c1cc(O)c(O)c(O)c1` yielded an IC50 with SK-BR-3 of 17 µM. Besides, in test [17], the inhibition entry is “inactive”.

`O=C(Oc1cc(OC(=O)c2cc(O)c(O)c(O)c2)c2ccccc2c1)c1cc(O)c(O)c(O)c1` gave an IC50 in the test with SK-BR-3 of 21 µM.

The compound `O=C(O[C@H]1CCCC[C@H]1OC(=O)c1cc(O)c(O)c(O)c1)c1cc(O)c(O)c(O)c1` returned an IC50 in the test with SK-BR-3 above 150 µM. Same read-out and setting: in the case of `O=C(Oc1ccccc1OC(=O)c1cc(O)c(O)c(O)c1)c1cc(O)c(O)c(O)c1` it was 125 µM.
